What all share (type): functional
Assay [1] relates to Mus musculus. As to the kind of experiment: Antihyperlipidemic activity in olive oil-treated ddY mouse assessed as serum triglyceride level at 50 mg/kg, po after 2 hrs. In a few lines: (§1)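 Male ddY mice (25-30 g) kept at 23 ± 2 °C on standard chow, fasted 24-26 h with free access to water, conscious. Test sample given orally; olive oil (5 mL/kg, p.o.) given 30 min later. Blood drawn from the infraorbital venous plexus 2, 4 and 6 h after olive oil. Serum TG measured enzymatically (triglyceride E test). Means ± SEM, n = 5-12 per group.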

Assay [2] concerns Mus musculus. As to the kind of experiment: Antihyperlipidemic activity in olive oil-treated ddY mouse assessed as serum triglyceride level at 100 mg/kg, po after 2 hrs. A digest of the protocol: as §1
The test system of assay [3] is Mus musculus. Put plainly: Antihyperlipidemic activity in olive oil-treated ddY mouse assessed as serum triglyceride level at 50 mg/kg, po after 6 hrs. A digest of the protocol:
as §1

The subject of assay [4] is Mus musculus. Put plainly: Antihyperlipidemic activity in olive oil-treated ddY mouse assessed as serum triglyceride level at 100 mg/kg, po after 4 hrs. In a few lines:
as §1

For assay [5], the system named is Mus musculus. As to the kind of experiment: Antihyperlipidemic activity in olive oil-treated ddY mouse assessed as serum triglyceride level at 50 mg/kg, po after 4 hrs. A digest of the protocol: as §1
Assay [6] relates to Mus musculus. As to the kind of experiment: Antihyperlipidemic activity in olive oil-treated ddY mouse assessed as serum triglyceride level at 100 mg/kg, po after 6 hrs. In a few lines: as §1
Assay [7] deals with Mus musculus. As to the kind of experiment: Antihyperlipidemic activity in olive oil-treated ddY mouse assessed as serum triglyceride level at 125 mg/kg, po after 4 hrs. A digest of the protocol:
as §1

Assay [8] relates to Mus musculus. Put plainly: Antihyperlipidemic activity in olive oil-treated ddY mouse assessed as serum triglyceride level at 125 mg/kg, po after 6 hrs. A digest of the protocol:
as §1

The test system of assay [9] is Mus musculus. Put plainly: Antihyperlipidemic activity in olive oil-treated ddY mouse assessed as serum triglyceride level at 250 mg/kg, po after 4 hrs. A digest of the protocol: as §1
Assay [10] deals with Mus musculus. As to the kind of experiment: Antihyperlipidemic activity in olive oil-treated ddY mouse assessed as serum triglyceride level at 500 mg/kg, po after 2 hrs. A digest of the protocol:
as §1

The subject of assay [11] is Mus musculus. As to the kind of experiment: Antihyperlipidemic activity in olive oil-treated ddY mouse assessed as serum triglyceride level at 125 mg/kg, po after 2 hrs. In a few lines: as §1
The test system of assay [12] is Mus musculus. Put plainly: Antihyperlipidemic activity in olive oil-treated ddY mouse assessed as serum triglyceride level at 500 mg/kg, po after 4 hrs. In a few lines:
as §1

Assay [13] has as its system Mus musculus. As to the kind of experiment: Antihyperlipidemic activity in olive oil-treated ddY mouse assessed as serum triglyceride level at 250 mg/kg, po after 6 hrs. A digest of the protocol: as §1
Assay [14] has as its system Mus musculus. As to the kind of experiment: Antihyperlipidemic activity in olive oil-treated ddY mouse assessed as serum triglyceride level at 250 mg/kg, po after 2 hrs. In a few lines: as §1
The test system of assay [15] is Mus musculus. Put plainly: Antihyperlipidemic activity in olive oil-treated ddY mouse assessed as serum triglyceride level at 500 mg/kg, po after 6 hrs. In a few lines:
as §1

For assay [16], the system named is Mus musculus. Put plainly: Antihyperlipidemic activity in olive oil-treated ddY mouse assessed as serum triglyceride level at 25 mg/kg, po after 6 hrs. A digest of the protocol:
as §1

Assay [17] deals with Mus musculus. Put plainly: Antihyperlipidemic activity in olive oil-treated ddY mouse assessed as serum triglyceride level at 25 mg/kg, po after 4 hrs. A digest of the protocol:
as §1

Assay [18] has as its system Mus musculus. As to the kind of experiment: Antihyperlipidemic activity in olive oil-treated ddY mouse assessed as serum triglyceride level at 25 mg/kg, po after 2 hrs. A digest of the protocol:
as §1

The test system of assay [19] is Mus musculus. As to the kind of experiment: Antihyperlipidemic activity in olive oil-treated ddY mouse assessed as serum triglyceride level at 6.25 mg/kg, po after 6 hrs. In a few lines: as §1
Assay [20] has as its system Mus musculus. As to the kind of experiment: Antihyperlipidemic activity in olive oil-treated ddY mouse assessed as serum triglyceride level at 6.25 mg/kg, po after 4 hrs. A digest of the protocol: as §1
Assay [21] concerns Mus musculus. Put plainly: Antihyperlipidemic activity in olive oil-treated ddY mouse assessed as serum triglyceride level at 6.25 mg/kg, po after 2 hrs. In a few lines: as §1
Assay [22] concerns Mus musculus. Put plainly: Antihyperlipidemic activity in olive oil-treated ddY mouse assessed as serum triglyceride level at 12.5 mg/kg, po after 6 hrs. A digest of the protocol:
as §1

Assay [23] has as its system Mus musculus. As to the kind of experiment: Antihyperlipidemic activity in olive oil-treated ddY mouse assessed as serum triglyceride level at 12.5 mg/kg, po after 2 hrs. A digest of the protocol: as §1
Assay [24] has as its system Mus musculus. As to the kind of experiment: Antihyperlipidemic activity in olive oil-treated ddY mouse assessed as serum triglyceride level at 12.5 mg/kg, po after 4 hrs. A digest of the protocol: as §1

Turning to `CC1(C)C[C@H]2C3=CC[C@@H]4[C@@]5(C)CC[C@H](O[C@@H]6O[C@H](C(=O)O)[C@@H](O)[C@H](O[C@@H]7OC[C@H](O)[C@H](O)[C@H]7O[C@@H]7OC[C@@H](O)[C@H](O)[C@H]7O)[C@H]6O[C@@H]6O[C@H](CO)[C@H](O)[C@H](O)[C@H]6O)[C@@](C)(C=O)C5CC[C@@]4(C)[C@]3(C)C[C@@H](O)[C@@]2(CO)[C@@H](O)[C@@H]1O` (stereo partly drawn), the Activity stood at 468.7 mg/dL in the assay with Mus musculus [1]; 440.8 mg/dL with Mus musculus [2]; 332.3 mg/dL with Mus musculus [3]; 363.2 mg/dL in the assay on Mus musculus [4]; 410.5 mg/dL with Mus musculus [5]; 314.3 mg/dL in the assay with Mus musculus [6].
In the case of `CCOC(=O)C(C)(C)Oc1ccc(Cl)cc1` [CLOFIBRATE], the Activity with Mus musculus [7] came out at 295 mg/dL; in the assay on Mus musculus [8], 333.4 mg/dL; with Mus musculus [9], 340.5 mg/dL; in the assay with Mus musculus [10], 318.2 mg/dL; in the assay with Mus musculus [11], 377.5 mg/dL; in the assay with Mus musculus [12] it was 239.7 mg/dL. Also, the results for the Activity in the assay on Mus musculus [13], in the assay on Mus musculus [14] and in the assay with Mus musculus [15] were 443.3 mg/dL, 441.2 mg/dL and 373.5 mg/dL, respectively.
As for `C/C=C\C(=O)O[C@H]1[C@H](OC(C)=O)[C@]2(CO)[C@H](O)C[C@]3(C)C(=CC[C@@H]4[C@@]5(C)CC[C@H](O[C@@H]6O[C@H](C(=O)O)[C@@H](O)[C@H](O[C@@H]7OC[C@H](O)[C@H](O)[C@H]7O[C@@H]7OC[C@@H](O)[C@H](O)[C@H]7O)[C@H]6O[C@@H]6O[C@H](CO)[C@H](O)[C@H](O)[C@H]6O)C(C)(C)C5CC[C@]43C)[C@@H]2CC1(C)C` (stereo partly drawn) [FLORATHEASAPONIN A], the Activity with Mus musculus [1] stood at 387.4 mg/dL; in the assay on Mus musculus [16], 135.7 mg/dL; in the assay on Mus musculus [2], 158.3 mg/dL; with Mus musculus [3], 256.8 mg/dL; with Mus musculus [17], 251.8 mg/dL; with Mus musculus [18], 411 mg/dL. For the same molecule, the figures for the Activity in the assay with Mus musculus [4], with Mus musculus [5] and in the assay on Mus musculus [6] were 242 mg/dL, 392.9 mg/dL and 322.3 mg/dL, respectively.
Consider `CCCCCCCCCCC[C@@H](C[C@@H]1OC(=O)[C@H]1CCCCCC)OC(=O)[C@H](CC(C)C)NC=O` [ORLISTAT], for which the Activity with Mus musculus [19] came to 155.6 mg/dL; in the assay with Mus musculus [20], 179.3 mg/dL; with Mus musculus [16], 140.1 mg/dL; with Mus musculus [17], 132.2 mg/dL; in the assay on Mus musculus [21], 266.4 mg/dL; with Mus musculus [18] it was 158.9 mg/dL. The results for the Activity with Mus musculus [22], with Mus musculus [23] and in the assay with Mus musculus [24] were 189.7 mg/dL, 187.9 mg/dL and 176 mg/dL, respectively.
As for `C/C=C\C(=O)O[C@H]1[C@H](OC(C)=O)[C@]2(CO)[C@H](O)C[C@]3(C)C(=CC[C@@H]4[C@@]5(C)CC[C@H](O[C@@H]6O[C@H](C(=O)O)[C@@H](O)[C@H](O[C@@H]7OC[C@H](O)[C@H](O)[C@H]7O[C@@H]7OC[C@@H](O)[C@H](O)[C@H]7O)[C@H]6O[C@@H]6O[C@H](CO)[C@H](O)[C@H](O)[C@H]6O)[C@@](C)(C=O)C5CC[C@]43C)[C@@H]2CC1(C)C` (stereo partly drawn) [THEASAPONIN E1], the Activity was determined as 373.9 mg/dL with Mus musculus [1]; 233.9 mg/dL in the assay with Mus musculus [16]; 342.3 mg/dL in the assay on Mus musculus [2]; 267.2 mg/dL in the assay with Mus musculus [3]; 430.7 mg/dL with Mus musculus [17]; 578.5 mg/dL in the assay with Mus musculus [18]. Besides, the Activity with Mus musculus [4] is 389.5 mg/dL; with Mus musculus [5], 312.2 mg/dL; in the assay on Mus musculus [6], 294.9 mg/dL.
Regarding `C/C=C\C(=O)O[C@H]1[C@H](O)[C@]2(COC(C)=O)[C@H](O)C[C@]3(C)C(=CC[C@@H]4[C@@]5(C)CC[C@H](O[C@@H]6O[C@H](C(=O)O)[C@@H](O)[C@H](O[C@@H]7OC[C@H](O)[C@H](O)[C@H]7O[C@@H]7OC[C@@H](O)[C@H](O)[C@H]7O)[C@H]6O[C@@H]6O[C@H](CO)[C@H](O)[C@H](O)[C@H]6O)[C@@](C)(C=O)C5CC[C@]43C)[C@@H]2CC1(C)C` (stereo partly drawn) [THEASAPONIN E2], the Activity in the assay on Mus musculus [1] came out at 552.9 mg/dL; in the assay on Mus musculus [2] it was 509.4 mg/dL; with Mus musculus [3], 361.3 mg/dL; with Mus musculus [4], 507 mg/dL; with Mus musculus [5], 507.5 mg/dL; in the assay on Mus musculus [6], 396.4 mg/dL.

The values above are taken from ChEMBL document CHEMBL1141803, “Floratheasaponins A-C, acylated oleanane-type triterpene oligoglycosides with anti-hyperlipidemic activities from flowers of the tea plant (Camellia sinensis)” (2005).
